Measurements reported in ChEMBL document CHEMBL1128557, “Synthesis, antitumor activity, and chemical properties of silaplatin and related platinum (II) and platinum (IV) complexes derived from beta-silyl amines” (J Med Chem, 1995).

What was measured:
Tumor Cell line [1] = experiment: The compound was evaluated in vitro for the log10 molecular concentration that caused 50 % of 60 human tumor cell line kills; type: ADME, cell-based
Procedure, shortened: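 Human tumor cell lines (leukemia, non-small-cell lung, ovarian, renal) were preincubated 24 h. Platinum complexes were then added as five 10-fold dilutions, 0.01–100 μM, for 48 h, followed by in situ fixation and staining, with solubilized stain read spectrophotometrically. Log LC50 (50% cell kill) was averaged across cell lines within one experiment.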

Mus musculus [2] = experiment: The compound was evaluated for the mean body weight change (BWC) in mice infected with cisplatin sensitive L1210 Leukemia (dose 40 mg/kg, ip),day 1; type: functional, organism-based; parameters: dose 40 mg/kg
Procedure, shortened: (§1)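 CD2F1 mice implanted ip on day 0 with 10^5 L1210/0 (parent) leukemia cells, in groups of 6 or 10 (20 or 30 controls). Complexes given ip in saline plus Tween 80 on days 1, 5 and 9. BWC is the group mean weight change, day 5 minus day 1. MST is median survival and %ILS is calculated from MST, both from dying mice only, excluding day 30 survivors.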

Mus musculus [3] = experiment: The compound was evaluated for the median survival time (MST) in mice infected with cisplatin sensitive L1210 Leukemia (dose 10 mg/kg, ip), day 5; type: functional, organism-based; parameters: dose 10 mg/kg; procedure, shortened: as §1
Mus musculus [4] = experiment: The compound was evaluated for the median survival time (MST) in mice infected with cisplatin sensitive L1210 Leukemia (dose 40 mg/kg, ip), day 1; type: functional, organism-based; parameters: dose 40 mg/kg
Procedure, shortened: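 On day 0, 10⁵ parent or cisplatin-resistant L1210 cells were implanted ip into CD2F1 mice, 6 or 10 per dose group (20 or 30 controls). Dosing was ip on days 1, 5 and 9 in saline plus Tween 80. Median survival time was taken from dying mice only, excluding day-30 survivors. Both sublines were tested concurrently.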

Tumor Cell line [5] = experiment: Evaluated in vitro for the log10 molecular concentration that caused […] tumor growth of 60 human tumor cell lines.; type: functional, cell-based
Procedure, shortened: (§2)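 Cells preincubated 24 h, then exposed to the agent at five 10-fold dilutions (0.01–100 μM for the platinum complexes) for 48 h. Cells fixed in situ and stained; solubilized stain read spectrophotometrically. Panel of leukemia, non-small-cell lung, ovarian and renal lines. Log GI50 or TGI taken per cell line in one experiment, then averaged across lines.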

Mus musculus [6] = experiment: The compound was evaluated for the mean body weight change (BWC) in mice infected with cisplatin sensitive L1210 Leukemia (dose 80 mg/kg, ip),day 1; type: functional, organism-based; parameters: dose 80 mg/kg; procedure, shortened: as §1
Mus musculus [7] = experiment: The compound was evaluated for the median survival time (MST) in mice infected with cisplatin sensitive L1210 Leukemia (dose 80 mg/kg, ip), day 5; type: functional, organism-based; parameters: dose 80 mg/kg; procedure, shortened: as §1
Mus musculus [8] = experiment: The compound was evaluated for the mean body weight change (BWC) in mice infected with cisplatin sensitive L1210 Leukemia (dose 80 mg/kg, ip),day 5; type: functional, organism-based; parameters: dose 80 mg/kg; procedure, shortened: as §1
Mus musculus [9] = experiment: The compound was evaluated for the mean body weight change (BWC) in mice infected with cisplatin sensitive L1210 Leukemia (dose 10 mg/kg, ip),day 5; type: functional, organism-based; parameters: dose 10 mg/kg; procedure, shortened: as §1
Mus musculus [10] = experiment: The compound was evaluated for the median survival time (MST) in mice infected with cisplatin sensitive L1210 Leukemia (dose 10 mg/kg, ip), day 1; type: functional, organism-based; parameters: dose 10 mg/kg; procedure, shortened: as §1
Mus musculus [11] = experiment: The compound was evaluated for the median survival time (MST) in mice infected with cisplatin sensitive L1210 Leukemia (dose 20 mg/kg, ip), day 5; type: functional, organism-based; parameters: dose 20 mg/kg; procedure, shortened: as §1
Mus musculus [12] = experiment: The compound was evaluated for the median survival time (MST) in mice infected with cisplatin sensitive L1210 Leukemia (dose 40 mg/kg, ip), day 5; type: functional, organism-based; parameters: dose 40 mg/kg; procedure, shortened: as §1
Mus musculus [13] = experiment: The compound was evaluated for the mean body weight change (BWC) in mice infected with cisplatin sensitive L1210 Leukemia (dose 10 mg/kg, ip),day 1; type: functional, organism-based; parameters: dose 10 mg/kg; procedure, shortened: as §1
Mus musculus [14] = experiment: The compound was evaluated for the median survival time (MST) in mice infected with cisplatin sensitive L1210 Leukemia (dose 80 mg/kg, ip), day 1; type: functional, organism-based; parameters: dose 80 mg/kg; procedure, shortened: as §1
Mus musculus [15] = experiment: The compound was evaluated for the mean body weight change (BWC) in mice infected with cisplatin sensitive L1210 Leukemia (dose 40 mg/kg, ip),day 5; type: functional, organism-based; parameters: dose 40 mg/kg; procedure, shortened: as §1
Tumor Cell line [16] = experiment: Evaluated in vitro for the log10 molecular concentration that caused 50 % inhibition of tumor growth of 60 human tumor cell lines; type: functional, cell-based; procedure, shortened: as §2
Mus musculus [17] = experiment: The compound was evaluated for the mean body weight change (BWC) in mice infected with cisplatin sensitive L1210 Leukemia (dose 20 mg/kg, ip),day 5; type: functional, organism-based; parameters: dose 20 mg/kg; procedure, shortened: as §1

Row | Substance | Log LC50 (Tumor Cell line [1]) | BWC (Mus musculus [2]) [g] | MST (Mus musculus [3]) [days] | MST (Mus musculus [4]) [days] | TGI (Tumor Cell line [5]) [µM] | BWC (Mus musculus [6]) [g] | MST (Mus musculus [7]) [days] | BWC (Mus musculus [8]) [g] | BWC (Mus musculus [9]) [g] | MST (Mus musculus [10]) [days] | MST (Mus musculus [11]) [days] | MST (Mus musculus [12]) [days] | BWC (Mus musculus [13]) [g] | MST (Mus musculus [14]) [days] | BWC (Mus musculus [15]) [g] | GI50 (Tumor Cell line [16]) [µM] | BWC (Mus musculus [17]) [g]
1 | [Bis(aminomethyl)dimethylsilane]tetrachloroplatinum(IV) [listing 1 of 2 here] | > -4.02 | – | – | – | – | – | – | – | – | – | – | – | – | – | – | – | –
2 | [Bis(aminomethyl)dimethylsilane]tetrachloroplatinum(IV) [listing 2 of 2 here] | – | -2.4 | 15 | 27 | 41.7 | -5 | 10 | -3.4 | 0.1 | 18.5 | 19 | 21 | 0 | 8.3 | -1.3 | 4.79 | -0.6
3 | [Bis(aminomethyl)ethylmethylsilane]tetrachloroplatinum(IV) | > -4.02 | – | – | – | – | – | – | – | – | – | – | – | – | – | – | – | –
